Screening data as filed in PubChem.
ARFGAP1 inhibitor – inhibits rat ARF GTPase activating protein 1 | Arfgap1-stimulated ARF1 GTP hydrolysis, GDP FP detection | inhibition, % at 16.5 µM | 360,000 tested, 0.26% active | AID 651572;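 active = inhibition above a per-plate limit, mean inhibition of low control wells plus 3 SD, cut at about 25% in these data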;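 also: 0% = DMSO wells with enzyme and 100% = wells lacking Arfgap1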
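Assay system: purified rat His6-Arfgap1 residues 1-136 (GAP domain); Reagent: human Δ17 ARF1 bound to GTP; Dosing: 16.5 µM single point, 1.26% DMSO; Times: GTP hydrolysis reaction 2 h at 25 °C; Signal: FP, GDP Alexa 633 tracer displaced from anti-GDP antibody, 620/688 nm; Measure: % inhibition from polarization.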
Granule exo inh – lytic granule exocytosis inhibition. 360,000 tested, 0.66% active. inhibition, % at 10 µM. TALL-104 LAMP-1 surface exposure, flow cytometry; cells stimulated with thapsigargin and PMA. AID 651702;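 active = inhibition above about 55%, limit read from the data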
CendR NRP1 mod – modulators of CendR peptide binding to human neuropilin-1. O14786. FAM-RPARPAR peptide binding to NRP-1, fluorescence polarization. inhibition, % at 25 µM. 360,000 tested, 0.85% active;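 active = inhibition or corrected inhibition above about 18%, plus a signal ratio from 0.5 to 1.5, limit read from the data, passing the limit was not always enough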
V-ATPase pHluor – alters yeast V-ATPase proton transport; S. cerevisiae, pHLuorin cytosolic pH fluorescence; response, % at 10 µM; 350,000 tested, 0.37% active; in the data active = response mostly above about 7.3%, no sharp cut-off; inactive = mostly below about 5.4%; also: actives read high
ASAP1 GAP inh – inhibitors of human ASAP1 ArfGAP activity; 360,000 tested, 0.19% active; AID 624377; Q9ULH1; ASAP1-stimulated ARF1 GTP hydrolysis, GDP FP detection; inhibition, % at 16.5 µM; in the data active = inhibition above about 25%;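 also: 0% = vehicle with enzyme and substrate and 100% = no enzyme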
Target sequence (Q9ULH1 325-724 limits assumed): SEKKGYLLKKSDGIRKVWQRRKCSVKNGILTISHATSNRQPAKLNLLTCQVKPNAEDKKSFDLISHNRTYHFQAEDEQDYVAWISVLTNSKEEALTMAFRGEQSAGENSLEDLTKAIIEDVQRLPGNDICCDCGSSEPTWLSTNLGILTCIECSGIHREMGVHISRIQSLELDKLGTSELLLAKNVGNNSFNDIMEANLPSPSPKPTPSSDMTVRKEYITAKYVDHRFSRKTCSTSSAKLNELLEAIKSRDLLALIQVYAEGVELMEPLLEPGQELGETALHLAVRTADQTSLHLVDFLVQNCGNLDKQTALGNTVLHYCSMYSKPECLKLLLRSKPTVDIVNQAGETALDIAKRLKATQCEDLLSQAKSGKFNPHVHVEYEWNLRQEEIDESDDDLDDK
Active calls of the source: *; ! = not active in a repeat. Compounds with a hit are over-represented: about 2.2% of the library has one in this group of screens.

`O=C(O)c1cc(NCc2ccc(F)cc2)ccc1N1CCOCC1` gave ARFGAP1 inhibitor 0.7, Granule exo inh -1.0, CendR NRP1 mod 46.3*, V-ATPase pHluor -3.1 and ASAP1 GAP inh -1.9.
`Cc1[nH]c2ccc(C(=O)OCCN(C)C)cc2c1C` gave ARFGAP1 inhibitor 5.9, Granule exo inh 0.1, CendR NRP1 mod -7.9, V-ATPase pHluor -3.1 and ASAP1 GAP inh -1.4.
Screening CS(=O)(=O)Cc1cc(Sc2ccccc2)nc(-c2ccncc2)n1 returned ARFGAP1 inhibitor 5.7, Granule exo inh -1.6, CendR NRP1 mod 22.9*, V-ATPase pHluor 0.8 and ASAP1 GAP inh 0.3.
Screening Cc1csc(NC(=O)c2ccc(Cl)nc2)n1 returned ARFGAP1 inhibitor 2.0, Granule exo inh 5.6, CendR NRP1 mod 2.9, V-ATPase pHluor 0.9 and ASAP1 GAP inh -8.5.
Screening COc1cccc(C(=O)Nc2ncc3c(n2)CC(C)CC3=O)c1 (configuration not stated) returned ARFGAP1 inhibitor -7.1, Granule exo inh -2.2, CendR NRP1 mod -11.2, V-ATPase pHluor -1.7 and ASAP1 GAP inh 5.4.
`COc1ccc(S(=O)(=O)N(C)CC(=O)N2CCN(C)CC2)cc1Cl` gave ARFGAP1 inhibitor -0.4, Granule exo inh 1.6, CendR NRP1 mod 0.3, V-ATPase pHluor 2.9 and ASAP1 GAP inh -7.5.
Screening CCCCN(c1ccccc1)S(=O)(=O)c1ccc2c(c1)CCN2C(=O)CCC(=O)O returned ARFGAP1 inhibitor 3.8, Granule exo inh -1.4, CendR NRP1 mod 25.2*, V-ATPase pHluor 0.0 and ASAP1 GAP inh -6.6.
For CN(C)/C(=N\S(=O)(=O)c1ccc(F)cc1)c1ccccc1 the results were ARFGAP1 inhibitor 2.1, Granule exo inh 0.4, CendR NRP1 mod 3.5, V-ATPase pHluor -2.6 and ASAP1 GAP inh -14.1.
Screening Nc1ccc2cccc(O)c2c1 returned ARFGAP1 inhibitor -0.4, Granule exo inh 49.3, CendR NRP1 mod 28.5*, V-ATPase pHluor 0.4 and ASAP1 GAP inh -14.2.
For CCOC(=O)C1=C(N)Oc2cc(O)ccc2C1c1cccc(Cl)c1 (configuration not stated) the results were ARFGAP1 inhibitor 20.9, Granule exo inh 10.3, CendR NRP1 mod 26.8*, V-ATPase pHluor 4.1 and ASAP1 GAP inh 1.4.
CC1CCN(S(=O)(=O)N2CCC(C(=O)NCCN3CCOCC3)CC2)CC1 was read as ARFGAP1 inhibitor -1.8, Granule exo inh 0.3, CendR NRP1 mod -4.0, V-ATPase pHluor -1.5 and ASAP1 GAP inh -11.9.
Screening CCOC(=O)C1CCN(C(=S)Nc2ccc(Cl)cc2C)CC1 returned ARFGAP1 inhibitor -2.9, Granule exo inh -1.1, CendR NRP1 mod 8.5, V-ATPase pHluor 0.2 and ASAP1 GAP inh 4.0.
CCCOc1ccc(C2C(C(=O)OC)=CN(CCOC)C=C2C(=O)OC)cc1 was read as ARFGAP1 inhibitor -2.4, Granule exo inh -3.9, CendR NRP1 mod 27.9*, V-ATPase pHluor 5.8 and ASAP1 GAP inh 4.5.
`Cc1cc(=O)oc(C)c1C(=O)Nc1ccc2nsnc2c1` gave ARFGAP1 inhibitor 1.3, Granule exo inh 4.0, CendR NRP1 mod 27.0*, V-ATPase pHluor 2.7 and ASAP1 GAP inh -4.7.
COc1cc(N/C(=C\C(=O)c2ccccc2)c2ccccc2)ccc1Cl was read as ARFGAP1 inhibitor -0.4 and ASAP1 GAP inh -1.2.
N#Cc1ccc(CSc2nnc(-c3ccncc3)o2)cc1 was read as ARFGAP1 inhibitor -8.6, Granule exo inh -7.7, CendR NRP1 mod 8.5, V-ATPase pHluor -1.8 and ASAP1 GAP inh -5.4.
C=Cc1c(C)c2cc3[nH]c(cc4nc(cc5nc(cc1[nH]2)C(C)=C5CCC(=O)O)C(CCC(=O)O)=C4C)c(C)c3C=C was read as ARFGAP1 inhibitor -78.0, Granule exo inh 7.9, CendR NRP1 mod 20.4*!, V-ATPase pHluor -3.0 and ASAP1 GAP inh -70.0.
Screening CCOC(=O)[C@@H]1[C@H]2COc3ccccc3[C@@H]2N2C(=O)N(c3ccc(C)cc3)C(=O)[C@]12C returned Granule exo inh 3.4, CendR NRP1 mod 4.6 and V-ATPase pHluor 5.9.
Screening COc1ccc(C[C@H]2CN3C(=NC[C@H]3C)N2CCNC(=O)c2ccc(C)c(Br)c2)cc1 returned ARFGAP1 inhibitor -2.0, Granule exo inh -3.3, CendR NRP1 mod 6.7, V-ATPase pHluor 6.0 and ASAP1 GAP inh 1.2.
Screening C[C@@H]1ON(C)[C@H]2C[C@H]3c4[nH]c5c(-c6ccccc6F)cccc5c4CCN3C(=O)[C@@H]12 returned ARFGAP1 inhibitor -3.3 and ASAP1 GAP inh 7.3.
